From PubChem BioAssay
Lmaj promast = Leishmania major promastigote growth inhibition, primary screen; Leishmania major promastigotes, resazurin fluorescence viability; inhibition, % at 10 µM; 9% of 200,000 active; AID 1063, 2008;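 also: promastigotes grown with compound for 44 hours at 28 °C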
G6PDH counter = L. mesenteroides G6PDH inhibitors, counter-screen for G6PDH-coupled screening assays, biochemical, Leuconostoc mesenteroides enzyme; Purified L. mesenteroides G6PDH, diaphorase/resazurin coupled fluorescence, 45 min; inhibition, % at 5 µM; 0.12% of 200,000 active
Redox H2O2 prof = compounds producing H2O2 with reducing agent – biochemical, NIH compound library profiling, artefact control for MLSCN library redox annotation, primary screen; 0.03% of 200,000 active; DTT-dependent redox cycling H2O2, phenol red/HRP absorbance; 100% = 100 µM peroxide control, 0% = buffer; AID 878, 2007; activation, % at 10 µM;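 active = activation of at least 50% relative to the plate's high and low controls in the primary single-dose screen; inactive = activation below 50%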;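 also: compound incubated with DTT at 0.8 mM final as the reducing agent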
Diaphorase act = compounds boosting diaphorase resazurin reduction – biochemical, uHTS, resorufin fluorescence, counter-screen for diaphorase-coupled primary assays, primary screen. 0.005% of 190,000 active. Diaphorase/resazurin coupled assay, 16 min; hits give high values; 1 = vehicle wells, 0 = NADH-free wells. activation factor at 20 µM. AID 1229, 2008;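 active = diaphorase activity raised at least twofold by the compound at 20 µM; inactive = activation factor below 2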
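Material: bacterial diaphorase enzyme (C. kluyveri); amount: enzyme 0.07 U/mL final; reagent: NADH substrate 0.114 mM plus resazurin dye 0.1 mM, final; doses: single compound dose of 20 µM, 1% DMSO final; timing: 16 min enzyme reaction, ambient temperature; measured by: fluorescence of resorufin, 544 nm excitation, 590 nm emission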
PfGluPho inh = PfG6PD enzyme inhibitors, primary screen, biochemical, fluorescence intensity, uHTS. AID 504690, 2011. PfGluPho enzyme, NADPH resazurin-diaphorase fluorescence. inhibition, % at 20 µM. 0.78% of 350,000 active. glucose-6-phosphate dehydrogenase-6-phosphogluconolactonase (Plasmodium falciparum 3D7);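 active = inhibition reaching at least a set limit at 20 µM in the primary screen, cut at about 59% in these data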
Diaph inh CS = diaphorase inhibitors and chemical oxidizers, primary screen, counter-screen for diaphorase-coupled primary assays, biochemical, uHTS, resorufin fluorescence | diaphorase resazurin-to-resorufin fluorescence, NADH, 16 min; bacterial (C. kluyveri) enzyme, not human | inhibition, % at 20 µM | 0.69% of 190,000 active | AID 1217, 2008;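 active = primary screen inhibition at 20 µM above a set limit, cut at about 50% in these data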
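System: Bacterial diaphorase enzyme (C. kluyveri) | Incubation: 16-min room-temperature incubation before reading | Benchmarks: No-NADH positive control and DMSO neutral control | Measured by: Resorufin fluorescence 544/590 nm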
L major 1uM = Leishmania major promastigote growth inhibition, confirmation, 1 µM repeat of primary hits; shares compounds with Lmaj promast; L. major promastigote growth, resazurin fluorescence, 48 h; inhibition, % at 1 µM; 13% of 1,100 active; AID 1258, 2008;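 active = inhibition above about 50% in both repeat tests, limit read from the data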
Large screens that a line does not name were inactive (follow-up assays come after a bar, where shown). Many of the other results were omitted from the sample, so hits are more common in it than they were. Rule as the data show it, unless noted: active = inhibition above about 50%; inactive = the rest.

CCOC(=O)C1CCCN(C(=O)c2cc(-c3ccc(F)cc3)nc3ccccc23)C1 (stereo not given)	none
Nc1ccc2nc(-c3ccccc3)cnc2c1	none (no result: Lmaj promast, G6PDH counter, Redox H2O2 prof, Diaphorase act, Diaph inh CS)
Cc1ccccc1-n1nnnc1Sc1nnnn1-c1ccccc1	Lmaj promast 100 | L major 1uM inactive
CCn1c(C(=O)NCc2cccnc2)cc2sc(Cl)cc21	Lmaj promast 81.1 | L major 1uM inactive
CC(C1SC(=S)NC1=O)C1SC(=S)NC1=O (stereo not given)	none (no result: Lmaj promast, G6PDH counter, Redox H2O2 prof, Diaphorase act, Diaph inh CS)
NS(=O)(=O)c1ccc(NC(=O)CSc2nc3ccccc3nc2N2CCOCC2)cc1	none (no result: Lmaj promast, G6PDH counter, Redox H2O2 prof, Diaphorase act, Diaph inh CS)
Nc1nnc(-c2cn(-c3ccccc3)nc2-c2ccccc2)o1	Lmaj promast 55 | L major 1uM inactive
CCc1nnc(NC(=O)CCC(=O)N2CCN(CCOc3ccc(C)cc3)CC2)s1	none
CCOc1ccc(NC(=O)c2cn(-c3ccc(OCC)cc3)c(=O)c3cc(OC)c(OC)cc23)cc1	Lmaj promast 88.5 | L major 1uM inactive
O=C1NCN(c2ccccc2)C12CCN(c1nnnn1-c1ccccc1)CC2	Lmaj promast 80.8 | L major 1uM inactive
COc1ccc2nc(N3C(=O)/C(=C/c4ccccc4)NC3=S)sc2c1	Lmaj promast 60.9 | L major 1uM inactive
CCCCCCCNC1=CC(=O)CC(c2ccccc2)C1 (stereo not given)	Lmaj promast 99 | L major 1uM inactive
Cc1csc(/N=C/c2ccc([N+](=O)[O-])cc2)n1	Lmaj promast 52.3 | L major 1uM inactive
CC1=Nc2ccccc2N=C(NC(=O)CSc2nnnn2-c2ccccc2)C1c1ccccc1 (stereo not given)	Lmaj promast 98.7 | L major 1uM inactive
Clc1ccccc1C(c1ccccc1)(c1ccccc1)n1ccnc1	Lmaj promast 100 | L major 1uM 88
CCn1cc[n+](C)c1P(c1ccccc1)c1ccccc1	Lmaj promast 98 | L major 1uM inactive
CC1=NN(c2ccccc2)C(=O)/C1=C/c1cccc(C)c1	none (no result: Lmaj promast, G6PDH counter, Redox H2O2 prof, Diaphorase act, Diaph inh CS)
Cc1ccc(-n2nc3ccc(N)cc3n2)cc1	Lmaj promast 84 | L major 1uM inactive
CC(C)OC(=O)c1cccc(C(=O)OCc2ccco2)n1	Lmaj promast 50 | L major 1uM inactive
COc1ccc(S(=O)(=O)NCC2CCCN(C(=O)CC3CCCC3)C2)cc1 (stereo not given)	none
N=C1C(c2nc3ccccc3c(=O)[nH]2)=C(O)CN1CCO	none
Nc1nn(S(=O)(=O)c2ccccc2)cc1-c1ccc([N+](=O)[O-])cc1	Lmaj promast 99 | L major 1uM inactive
O=C(/C=C/c1ccccc1)CC(O)(c1ccccc1)C(F)(F)F (stereo not given)	Lmaj promast 100.3 | L major 1uM 76.1
O=C(CN1CCOCC1)NCc1cc([N+](=O)[O-])ccc1O	none (no result: Lmaj promast, G6PDH counter, Redox H2O2 prof, Diaphorase act, Diaph inh CS)
Cc1cc(C)c2c(c1)-c1cc(C)nn1C(c1ccc3c(c1)OCO3)N2 (stereo not given)	Lmaj promast 99.1 | L major 1uM 76.4
Cc1ccc(C(C[N+](=O)[O-])n2nc(C)cc2C)cc1 (stereo not given)	Lmaj promast 100.0 | L major 1uM inactive
Cc1ccccc1/C=N/NC(=O)Cn1cnc([N+](=O)[O-])n1	none
COc1cccc(N2CCN(C(=O)c3ccc(N4C(=O)NC5CC4(C)Oc4ccccc45)cc3)CC2)c1 (stereo not given)	Lmaj promast 73 | L major 1uM inactive
CCCSc1nnc(Sc2nnnn2-c2ccccc2)s1	Lmaj promast 88 | L major 1uM inactive
Cc1c(Cl)sn(-c2ccc(Cl)cc2)c1=O	Lmaj promast 101, PfGluPho inh 106 | L major 1uM 100
COc1ccc(C(=O)O/N=C(\N)Cc2ccc(Cl)cc2)cc1OC	Lmaj promast 66 | L major 1uM inactive
Cc1ccccc1C(=O)Oc1ccc(Sc2ccc(O)cc2)cc1	Lmaj promast 54 (no result: PfGluPho inh) | L major 1uM inactive
O=[N+]([O-])c1ccc(N2CCN(C(=S)NCc3ccc(Cl)cc3)CC2)cc1	Lmaj promast 68 | L major 1uM inactive
CCC(=O)NC(c1ccccc1Cl)c1c(O)ccc2ccccc12 (stereo not given)	none
C=C(C)c1cccc(C(C)(C)NC(=O)N(C)C2CCN(C)CC2)c1	Lmaj promast 97.7 | L major 1uM inactive
O=C(NCCSc1ccccc1)c1ccc(CN2CCOCC2)cc1	none (no result: Lmaj promast, G6PDH counter, Redox H2O2 prof, Diaphorase act, Diaph inh CS)
Cc1ccc(OCc2nc(C#N)c(NCc3ccc4c(c3)OCO4)o2)cc1	Lmaj promast 97.8 | L major 1uM inactive
O=C(NNc1cccc(Cl)n1)Nc1ccc(F)cc1	none
Cc1ccc(Cl)c(OCC(=O)Nc2ccc(S(=O)(=O)NC3=NCCCCC3)cc2)c1	none (no result: Lmaj promast, G6PDH counter, Redox H2O2 prof, Diaphorase act, Diaph inh CS)
COc1ccc(CSc2nnnn2-c2ccccc2)cc1	Lmaj promast 100 | L major 1uM inactive
COC(=O)c1ccc(CN2CCCC(C(=O)c3ccccc3OC)C2)cc1 (stereo not given)	none (no result: Lmaj promast, G6PDH counter, Redox H2O2 prof, Diaphorase act, Diaph inh CS)
COc1ccc(OC)c(CN2CCN(C(=O)[C@@H](NC(=O)c3cccc(C)c3)C(C)C)CC2)c1	none (no result: Lmaj promast, G6PDH counter, Redox H2O2 prof, Diaphorase act, Diaph inh CS)
Cc1cccc2sc(NC(=O)c3cccc(S(=O)(=O)N4CCc5ccccc54)c3)nc12	Lmaj promast 96 | L major 1uM inactive
N#CC(c1ccc(Cl)cc1)c1ccc2c(C(F)(F)F)cc(C(F)(F)F)nc2n1 (stereo not given)	Lmaj promast 100 | L major 1uM 56
O=C(N/N=C\c1ccc(Cl)s1)c1ccc(Cn2cccn2)o1	none
COc1ccc(CNCC(O)(c2ccccc2)c2ccc(Cl)cc2)cc1 (stereo not given)	none
COc1cc(NC(=O)c2sc(C)nc2C)c(OC)cc1NC(=O)c1ccccc1	none (no result: Lmaj promast, G6PDH counter, Redox H2O2 prof, Diaphorase act, Diaph inh CS)
O=C(NC1CCN(C(=O)NCc2ccccc2)CC1)c1ccccc1	none (no result: Lmaj promast, G6PDH counter, Redox H2O2 prof, Diaphorase act, Diaph inh CS)
CC(C)=CCCC(C)CN(C)CCc1ccccn1 (stereo not given)	Lmaj promast 82.9 | L major 1uM inactive
CC1(C)OC(=O)N(c2ccccc2)C12C=Cc1c(ccc3ccccc13)O2 (stereo not given)	Lmaj promast 83.3 | L major 1uM inactive
Cc1ccc(NC(=O)CSCC(=O)NCc2cccc(C(F)(F)F)c2)cc1	none (no result: Lmaj promast, G6PDH counter, Redox H2O2 prof, Diaphorase act, Diaph inh CS)
CCOC(=O)CSc1nnc(CNC(=O)c2ccc(OC)cc2OC)n1-c1ccc(OC)cc1	none
Fc1cc(Cl)ccc1NC(=S)NCCN1CCOCC1	none
CN(C)S(=O)(=O)c1cccc(NC(=S)N/N=C/c2ccco2)c1	none (no result: Lmaj promast, G6PDH counter, Redox H2O2 prof, Diaphorase act, Diaph inh CS)
COc1ccc(NS(=O)(=O)c2cc3c4c(c2)CCN4C(=O)CC3)cc1OC	none (no result: Lmaj promast, G6PDH counter, Redox H2O2 prof, Diaphorase act, Diaph inh CS)
